Screens: PubChem, The Scripps Research Institute Molecular Screening Center
The list is not random: actives were taken first. Their share in the collection is about 4.5%.
OX1R antag-1 – antagonists of human orexin 1 receptor (OX1R) | inhibition, % at 6.6 µM | O43613 | actives 1.8% (n = 330,000) | OX1R-expressing cells, FRET antagonist read-out; in the data active = inhibition mostly above about 38%, no sharp cut-off; inactive = mostly below about 40%;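 note: 0% = agonist challenge alone and 100% = reference antagonist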
Target sequence (O43613 whole entry, looked up): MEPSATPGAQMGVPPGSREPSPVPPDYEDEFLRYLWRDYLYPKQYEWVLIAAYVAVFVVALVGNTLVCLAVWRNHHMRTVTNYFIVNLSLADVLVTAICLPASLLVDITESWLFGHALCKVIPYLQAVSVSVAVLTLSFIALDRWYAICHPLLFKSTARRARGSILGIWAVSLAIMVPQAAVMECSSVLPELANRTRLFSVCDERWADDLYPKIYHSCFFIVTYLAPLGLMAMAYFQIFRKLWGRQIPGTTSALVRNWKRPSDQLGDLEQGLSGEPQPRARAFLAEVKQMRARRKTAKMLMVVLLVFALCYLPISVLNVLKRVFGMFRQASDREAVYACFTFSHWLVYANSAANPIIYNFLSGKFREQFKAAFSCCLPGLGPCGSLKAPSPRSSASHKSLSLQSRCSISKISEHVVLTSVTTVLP
TAAR1 antag – antagonists of human TAAR1; Q96RJ0; CHO RD-HGA16 TAAR1, Fluo-8 calcium fluorescence, antagonist; inhibition, % at 3 µM; actives 1.5% (n = 360,000); AID 624466;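 active = inhibition above a per-plate cutoff, the mean inhibition of test compounds on that plate plus 3 SD, cut at about 49% in these data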;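 note: 0% = DMSO plus EC80 beta-PEA response and 100% = DMSO alone without agonist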
Target sequence (Q96RJ0 whole entry, looked up): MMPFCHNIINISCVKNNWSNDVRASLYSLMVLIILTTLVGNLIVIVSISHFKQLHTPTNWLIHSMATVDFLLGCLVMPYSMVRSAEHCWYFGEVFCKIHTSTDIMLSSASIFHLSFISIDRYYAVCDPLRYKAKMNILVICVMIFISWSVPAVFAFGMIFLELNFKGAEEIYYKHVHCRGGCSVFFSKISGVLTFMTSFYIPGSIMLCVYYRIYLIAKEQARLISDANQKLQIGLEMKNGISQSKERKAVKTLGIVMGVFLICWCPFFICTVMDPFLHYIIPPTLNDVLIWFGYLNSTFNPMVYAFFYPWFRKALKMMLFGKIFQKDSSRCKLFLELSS
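Test system – hTAAR1-expressing CHO RD-HGA16 cells, Gα16-coupled · Also added – β-PEA at EC80 concentration, post-compound challenge · Compound – 3 µM, single point · Incubation – dye loading 75 min at 37 °C, then 30 min room temperature · Measured by – Fluo-8 intracellular calcium dye fluorescence, real-time kinetic reads · Benchmarks – vehicle and agonist controls · Replicates – singlicate, one well per test compound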
TAAR1 ag – human TAAR1 agonism | AID 624467 | Q96RJ0 | CHO RD-HGA16 TAAR1, Fluo-8 calcium fluorescence; vehicle wells 0%, saturating PEA agonist 100% | actives 0.99% (n = 360,000) | activation, % at 3 µM;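 active = activation above the mean activation of all test compounds in the run plus 3 SD, cut at about 38% in these data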
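Test system: RD-HGA16 (CHO) cells co-expressing Gα16 and hTAAR1; dosing: one-point dosing at 3 µM (nominal); timing: 17-24 h seeding, 75 min 37 °C dye, 30 min RT; signal: kinetic Fluo-8 calcium fluorescence; read-out basis: % activation relative to PEA EC100 response; controls: DMSO and PEA EC100; replicates: n 1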
CHO parental Ca – counter-screen: ATP calcium response change in parental CHO cells; inhibition, % at 5.6 µM; parental CHO-K1, ATP-induced calcium, Fluo-8 fluorescence; AID 463079; actives 0.63% (n = 330,000);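 active = inhibition above that plate's mean sample inhibition plus 3 SD, cut at about 26% in these data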;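 note: 0% = ATP-challenged DMSO wells and 100% = DMSO wells without ATP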
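Assay system: parental CHO cells; Read-out basis: percent inhibition of ATP-evoked calcium rise, normalized to controls; Benchmarks: ATP and no-ATP DMSO wells; Compound dosing: single nominal dose of 5.6 µM per compound; Signal: Fluo-8 calcium dye fluorescence; Also added: ATP as calcium-mobilizing challenge; Repeats: singlicate.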
GPR7 antag – antagonists of human GPR7 (neuropeptides B/W receptor 1); GPR7-expressing cells, fluorescence antagonist assay; actives 1.1% (n = 290,000); inhibition, % at 4.4 µM; P48145; AID 1861; in the data active = inhibition above about 16%, passing the limit was not always enough;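 note: cells stimulated with the agonist NPW; 0% = agonist with vehicle and 100% = vehicle without agonist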
OX1R antag-2 – blocks the human orexin 1 receptor; O43613; CHO/OX1R cells, Fluo-8 calcium fluorescence, orexin A; inhibition, % at 5 µM; actives 0.43% (n = 330,000); AID 434989;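 active = inhibition above its plate's threshold, mean inhibition of all tested compounds on the plate plus 3 SD, cut at about 37% in these data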;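 note: 0% = orexin A challenge wells and 100% = SB-334867-A antagonist wells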
GPR7 antag cf – human GPR7 antagonism, confirmation assay. shares compounds with GPR7 antag. actives 52% (n = 2,400). GPR7-expressing cells, calcium fluorescence antagonist mode. inhibition, % at 4.4 µM; in the data active = inhibition above about 24%;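 note: stimulated with the GPR7 agonist NPW; 0% = agonist plus vehicle and 100% = vehicle alone without agonist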
MCHR1 antag – antagonizes human MCHR1, a GPR7 antagonist counter-screen; shares compounds with GPR7 antag; AID 2148; actives 62% (n = 2,400); MCHR1-expressing cells, fluorescence antagonist assay; inhibition, % at 4.4 µM; in the data active = inhibition above about 22%;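 note: 0% = vehicle with agonist and 100% = vehicle without agonist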
Starred values were filed as active, the others as inactive; . = no result given; ! = a repeat was not active.

SMILES	OX1R antag-1	TAAR1 antag	TAAR1 ag	CHO parental Ca	GPR7 antag	OX1R antag-2	GPR7 antag cf	MCHR1 antag
Cc1cc(C)n2nc(SCc3cccc(S(=O)(=O)N(C)C)c3)nc2n1	13.9	0.7	5.4	8.1	-10.1	-10.4	.	.
CCCCOCC1CN(CCCC)S(=O)(=O)c2c(cccc2Sc2ccc(OC)c(OC)c2)O1 (stereo unspecified)	.	-18.9	0.0	.	.	.	.	.
Cc1ccc(C)c(NC(=O)c2nnn(Cc3ccccc3)c2N)c1	8.0	-6.7	12.5	-3.2	10.6	-2.3	.	.
O=C(N/N=C/c1ccc(-c2ccccc2Cl)o1)c1ccccc1	53.3	31.0	5.5	-11.5	-6.5	4.4	.	.
CC1(C(=O)Nc2ccc3[nH]ncc3c2)CCN1C(=O)CCc1ccccc1 (stereo unspecified)	.	6.3	0.5	.	.	.	.	.
COc1cccc(NC(=O)CN(C)C(=O)c2cccc(S(=O)(=O)N3CCN(c4ccccc4)CC3)c2)c1	12.0	-2.8	5.9	13.6	24.2*	-1.9	15.9	39.0*
O=C(c1cc(Cl)nc2ccccc12)N1CCN(S(=O)(=O)c2cccc(F)c2)CC1	13.7	3.0	2.6	-10.8	.	-49.5	.	.
CCc1ccccc1NC(=O)C1CCCN(c2ncnc3onc(-c4ccc(F)cc4)c23)C1 (stereo unspecified)	14.3	-12.9	0.1	-21.2	28.6*	-9.9	16.5	21.7*
COc1ccccc1C(=O)Nc1ccc2c(C)cc(=O)oc2c1	7.6	2.4	-0.4	-14.0	42.0*	-23.9	13.7	10.5
CCCCCCCCCCCCCCCCn1cc[n+](C)c1	24.1	40.7	27.0	71.2*	31.2*!	84.9*	94.3*	99.1*
CCOC(=O)C1CCN(CC(C)(C)NS(=O)(=O)c2ccc(Cl)cc2)CC1	17.8	-10.5	-2.3	-14.5	0.9	-25.2	.	.
CCc1ccccc1NC(=O)CSc1nc2ccccc2nc1N1CCOCC1	7.5	-18.9	2.1	-5.1	26.4*	-28.3	34.2*	31.3*
COc1ccc(NC(=O)C2CCN(S(=O)(=O)c3ccc(N4CCCC4=O)cc3)CC2)cc1OC	3.5	-5.5	0.4	-20.4	-3.1	-16.9	.	.
O=C(CN1CCN(S(=O)(=O)c2ccc(Br)cc2)CC1)Nc1ccc(F)cc1	28.4	-0.7	6.6	22.3	30.3*	-12.3	39.3*	26.1*
O=C(c1ccc(Cl)cc1)C(CN1CCCCC1)c1ccccc1 (stereo unspecified)	-4.0	13.4	12.1	-9.6	54.9*	-7.4	65.5*	82.2*
Nc1nc2c(ncn2[C@@H]2O[C@H](C(=O)NCC3CCCCC3)[C@@H](O)[C@H]2O)c(=O)[nH]1	.	-15.1	2.4	.	.	.	.	.
COc1ccc2cc(/C=N/NC(=O)CN(c3ccccc3OC)S(=O)(=O)c3ccccc3)c(Cl)nc2c1	.	14.6	10.4	.	.	.	.	.
COc1ccc(-n2nc(C(=O)NCC(=O)N3CCN(c4ccccc4)CC3)c3ccccc3c2=O)cc1OC	16.7	35.6	8.2	-20.4	-11.3	-39.3	.	.
COc1ccccc1CCNC(C)CCc1ccc(O)cc1 (stereo unspecified)	14.1	-10.6	8.1	-13.5	-8.7	-12.4	.	.
O=C(NCCC1=CCCCC1)c1ccc(Cl)c(S(=O)(=O)N2CCCCC2)c1	-7.1	13.2	10.4	7.0	49.6*	-7.2	44.0*	50.2*
Cc1ccccc1NC(=O)C1CCCN(c2ncnc3onc(-c4ccc(F)cc4)c23)C1 (stereo unspecified)	13.2	-6.8	-1.0	-17.4	27.8*	-16.4	28.2*	14.6
COc1ccc(Nc2ccc(Nc3ccc(OC)cc3)nn2)cc1	15.3	38.6	11.6	-10.8	92.0*	11.6	84.6*	88.8*
CC(C)c1cccc(C(C)C)c1NC(=O)CNCc1ccccc1F	20.6	-1.7	0.5	-21.1	21.9*	-20.2	29.8*	32.5*
CN(C)c1ccc(-c2nn3c(-c4ccccc4Cl)nnc3s2)cc1	58.6*	9.7	4.9	6.2	24.8*	10.6	32.7*	75.5*
CCCCCCCC(=O)Nc1cc(C(=O)NCCC)ccc1N1CCC2(CC1)CC(c1ccccc1)=NO2	17.7	-1.0	-0.7	-22.4	-9.6	-39.3	.	.
SMILES	OX1R antag-1	TAAR1 antag	TAAR1 ag	CHO parental Ca	GPR7 antag	OX1R antag-2	GPR7 antag cf	MCHR1 antag
COc1ccccc1NC(=O)Nc1ccc(Cl)c(S(=O)(=O)Nc2ccccc2OC)c1	16.3	16.8	2.0	-14.5	-1.9	-17.7	.	.
Cc1ccc(S(=O)(=O)N2Cc3ccccc3CC2C(=O)Nc2ccc3c(c2)OCO3)cc1 (stereo unspecified)	20.1	15.6	2.9	-12.4	-0.1	-14.4	.	.
CNC(=O)C1CCCN1S(=O)(=O)c1ccc(OC)cc1 (stereo unspecified)	8.3	10.9	-0.7	0.3	-7.9	-11.5	.	.
Cc1ccc(O)c(C(=O)c2cc(C#N)c(=O)n(-c3c(C)n(C)n(-c4ccccc4)c3=O)c2)c1	16.1	28.2	15.3	-8.9	-1.4	-28.3	.	.
COCC(=O)Nc1sc2c(c1C(=O)OC)CCCC2	17.9	-9.1	0.7	-21.4	-3.5	-19.5	.	.
CC(=O)Nc1ccc(S(=O)(=O)N2CCc3cc4c(cc3C2)OCCCO4)cc1	23.9	-51.9	0.4	20.6	28.8*	-3.5	15.4	36.9*
Cc1ccc(S(=O)(=O)/N=C(\N)Nc2nc(C)c3cc(C)c(C)cc3n2)cc1	18.3	-10.0	1.8	-12.5	30.4*	-44.9	13.6	20.7
Cc1cc(/C=C2\SC(=S)N(C)C2=O)c(C)n1-c1ccc(O)cc1	9.6	-20.3	11.4	9.4	-4.6	-1.3	.	.
Cc1cc(C(=O)OCC(=O)N2CCC(c3ccccc3)=N2)ccc1[N+](=O)[O-]	8.0	11.6	1.9	-10.3	.	-9.7	.	.
COc1ccccc1C(=O)N1CCN(C(=O)[C@@H](Cc2ccccc2)NC(=O)[C@H]2O[C@@H](n3ccc(=O)[nH]c3=O)[C@H](O)[C@@H]2O)CC1	.	-31.5	2.8	.	.	.	.	.
CCCCOCCCNC(=O)C[C@@H]1C[C@@]2(C(=O)OC)CC(C)(C)CC=C2N(Cc2cccc3ccccc23)C1=O	.	-31.0	3.6	.	.	.	.	.
CCOC1=C2[C@H](c3ccccc3)N(S(=O)(=O)c3ccc(C)cc3)[C@H](C(C)C)[C@H]2C(C#N)(C#N)C(C#N)(C#N)C1	.	-16.2	1.0	.	.	.	.	.
O=S(=O)(Nc1c(O)ccc2ccccc12)c1ccc(F)cc1	40.9	5.0	1.6	-39.5	.	-7.3	.	.
CC1(C)C2CCC(C2)C1(C)NC(=O)CNCC1CCCCC1 (stereo unspecified)	15.9	-12.7	11.0	-13.8	32.6*	-20.0	38.2*	22.3*
C=CCCC1CN(Cc2ccc(OC)cc2)S(=O)(=O)c2c(cccc2N2CCCCC2)O1 (stereo unspecified)	.	-68.6	8.2	.	.	.	.	.
Cc1ccc(C)c(N2CCN(CCCNC(=O)CCC(=O)N3CCOc4ccc(Cl)cc43)CC2)c1	-4.0	3.2	9.0	-11.8	28.8*	-8.2	50.3*	79.2*
